Calls of active or inactive are those of the source. The rule behind the calls is not given here.
What was measured:
KB [1] = experiment: Cytotoxicity against human KB cells at 1 uM after 72 hrs by MTS assay; format: functional
KB [2] = experiment: Cytotoxicity against human KB cells after 72 hrs by MTS assay; format: functional, cell-based
HL-60 [3] = experiment: Induction of apoptosis in human HL60 cells assessed as caspase 3/7 activation at 1 uM relative to control; format: functional
In short: (§1)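 Apoptosis read in HL60 human leukemia cells as caspase 3/7 activity, using DEVD-AMC as substrate. Reported as the optimal compound concentration with fold activation.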

[4] = Inhibition of tubulin assembly at 66 uM
In short: (§2)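 Tubulin assembly inhibition run by the Zavala and Guenard method. Reported as percent inhibition at 6.6 x 10^-5 M, or as IC50 for selected compounds.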

HL-60 [5] = experiment: Induction of apoptosis in human HL60 cells assessed as caspase 3/7 activation at 10 uM relative to control; format: functional; in short: as §1
[6] = Ratio of IC50 for drug to deoxypodophyllotoxin for tubulin assembly
In short: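 Inhibition of tubulin assembly was run by the Zavala and Guénard method. Compounds were screened at 6.6 × 10^-5 M, and an IC50 was determined only for the most antiproliferative ones. The value is that IC50 divided by the IC50 of deoxypodophyllotoxin, the reference.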

[7] = Inhibition of tubulin assembly; in short: as §2
HL-60 [8] = experiment: Induction of apoptosis in human HL60 cells assessed as caspase 3/7 activation at 0.1 uM relative to control; format: functional; in short: as §1
HL-60 [9] = experiment: Induction of apoptosis in human HL60 cells assessed as caspase 3/7 activation at 100 uM relative to control; format: functional; in short: as §1

Row | SMILES | inhibition at 1 µM (KB [1]) [%] | IC50 (KB [2]) [nM] | fold change (FC) (HL-60 [3]) | fold change (FC) (HL-60 [9]) | other results
1 | COc1ccc(-c2oc3c(OC)c(OC)c(OC)c(O)c3c(=O)c2Cl)cc1N | 86 | 140 | 4.5 | – | inhibition [4]: 15%
2 | COc1ccc(-c2cc(=O)c3c(O)c(OC)c(OC)c(OC)c3o2)cc1N | 83 | 160 | 6 | – | inhibition [4]: 27%
3 | COc1ccc(-c2cc(=O)c3c(O)c(OC)c(OC)c(OC)c3o2)cc1O | – | 80 | 3.8 | – | fold change (FC) (HL-60 [5]): 5.2; Ratio IC50 [6]: 27; IC50 [7]: 86 µM
4 | COc1ccc(-c2cc(=O)c3c(O)c(OC)c(OC)c(OC)c3o2)cc1[N+](=O)[O-] | 2 | – | – | – | –
5 | COc1ccc(-c2oc3c(OC)c(OC)c(OC)c(O)c3c(=O)c2OC)cc1O | 92 | 20 | – | – | fold change (FC) (HL-60 [8]): 5.7; Ratio IC50 [6]: 3; IC50 [7]: 10 µM
6 | COc1cc(O)c2c(=O)cc(-c3ccc(OC)c(N)c3)oc2c1 | 30 | – | – | inactive | –
7 | COc1ccc(-c2cc(=O)c3c(OC)c(OC)c(OC)c(OC)c3o2)cc1N | 6 | – | – | inactive | –
8 | COc1ccc(-c2oc3c(OC)c(OC)c(OC)c(O)c3c(=O)c2Br)cc1[N+](=O)[O-] | 23 | – | – | – | –
9 | COc1ccc(-c2oc3c(OC)c(OC)c(OC)c(O)c3c(=O)c2Br)cc1N | 55 | – | 3.6 | – | –
10 | COc1ccc(-c2cc(=O)c3c(OC)c(OC)c(OC)c(OC)c3o2)cc1 [TANGERETIN] | 12 | – | – | inactive | –
11 | COc1ccc(-c2cc(=O)c3c(O)cc(O)cc3o2)cc1N | 7 | – | – | 4 | –
12 | COc1ccc(-c2cc(=O)c3c(O)c(OC)c(OC)c(OC)c3o2)cc1 [GARDENIN B] | 28 | – | – | 3.8 | –
13 | COc1ccc(-c2cc(=O)c3c(OC)c(OC)c(OC)c(OC)c3o2)cc1[N+](=O)[O-] | 3 | – | – | – | –

— ChEMBL document CHEMBL1136957, “Semisynthesis and antiproliferative evaluation of a series of 3'-aminoflavones” (Bioorg Med Chem Lett, 2009)
